# Assay results pooled from the literature.
# Lines come from different studies, so protocols differ.
# Target: cAMP-dependent protein kinase catalytic subunit PRKX (PRKX, Homo sapiens, UniProt P51817)
# Residues used in one study (P51817 1-358): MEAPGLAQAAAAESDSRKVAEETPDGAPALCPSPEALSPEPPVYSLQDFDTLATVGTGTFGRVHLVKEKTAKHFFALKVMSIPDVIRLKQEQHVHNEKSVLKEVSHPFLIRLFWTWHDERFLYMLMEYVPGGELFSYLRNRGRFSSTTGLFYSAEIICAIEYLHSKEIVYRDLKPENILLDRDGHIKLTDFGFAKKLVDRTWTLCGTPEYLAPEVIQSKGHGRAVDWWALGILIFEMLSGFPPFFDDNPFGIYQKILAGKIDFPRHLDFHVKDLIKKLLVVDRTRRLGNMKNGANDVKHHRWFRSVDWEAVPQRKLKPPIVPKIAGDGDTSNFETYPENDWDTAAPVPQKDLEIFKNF
Compound,read-out,technique,tested at,remaining binding [%]
Cc1c(NC(=O)c2cc(C(N)=O)nc3cc(F)ccc23)c(C(F)(F)F)nn1Cc1ccc(C(C)(C)C)cc1,cell-free assay,competition with immobilised ligand,1 µM,94
COc1ccnn2ncc(-c3ccnc(N(C)C)n3)c12,binding,,1 µM,100
O=C(c1ccc(Nc2ncc(Cl)c(-c3cc4ccccc4s3)n2)cc1)N1CCC(N2CCCC2)CC1,binding,competition with immobilised ligand,1 µM,67
C[C@@H]1CN(c2cc(-c3nn(C)c4ccc(OC5(C)CC5)cc34)ncn2)C[C@H](C)O1,cell-free assay,competition with immobilised ligand,1 µM,92
COc1cnc(Nc2cccc(S(N)(=O)=O)c2)nc1N1CCN(c2ccccc2)CC1,binding,competition with immobilised ligand,1 µM,100
Cc1cc(C)c(-n2ccn3nc(-c4cccnc4)cc23)cc1NC(=O)c1cc(C#N)cc(S(F)(F)(F)(F)F)c1,cell-free assay,competition with immobilised ligand,0.1 µM,68.5
O=C(Nc1c[nH]nc1C(=O)NC1CCNCC1)c1cc(F)cc(F)c1,binding,competition with immobilised ligand,1 µM,94
N[C@@H]1CCN(c2nccc(-c3cnn4ncccc34)n2)C1,binding,,1 µM,100
c1cncc(-c2cccc(Nc3nccc(NC4CCCCC4)n3)c2)c1,binding,competition with immobilised ligand,10 µM,80
CCCOc1ccc([C@H]2[C@H](C(=O)O)[C@@H](c3ccc4c(c3)OCO4)CN2CC(=O)Nc2c(CC)cccc2CC)cc1,cell-free assay,competition with immobilised ligand,1 µM,91
O=C(NCCCN1CCOCC1)c1ccc(Nc2nccc(-c3cc4ccccc4s3)n2)cc1,binding,competition with immobilised ligand,1 µM,85
C[C@H]1CCN(c2nccc(-c3cnn4ncccc34)n2)C1,binding,,1 µM,100
Nc1ncc2c(n1)-c1c([nH]c3ccc(C#CC4CC4)cc13)CCCC2,binding,competition with immobilised ligand,1 µM,79
COc1ncc2cc3ccccc3nc2c1C#N,cell-free assay,competition with immobilised ligand,5 µM,82
CN(C)c1ncc(F)c(-c2cnn3ncccc23)n1,binding,,1 µM,100
CCN1CCN(Cc2ccc(C(=O)Nc3ccc(C)c(Oc4ccc5c(c4)CC(=O)N5)c3)cc2C(F)(F)F)CC1,binding,competition with immobilised ligand,1 µM,100
Nc1cnc(N2CCc3cc(S(=O)(=O)Nc4c(F)cc(Cl)cc4F)cc(N4CCCC4=O)c32)nc1,cell-free assay,competition with immobilised ligand,1 µM,99
c1cnn2ncc(-c3ccnc(N4CCC45COC5)n3)c2c1,binding,,1 µM,68
COCCOc1nc(-c2ccc(Cl)nc2)nc2c1CN(C(=O)c1ncn3ccccc13)CC2,cell-free assay,competition with immobilised ligand,0.1 µM,100
Cc1cnn2ncc(-c3ccnc(N(C)C)n3)c2c1,binding,,1 µM,85
O=C(c1ccc(Nc2ncc(Cl)c(-c3ccc(Cl)s3)n2)cc1)N1CCC(N2CCCC2)CC1,binding,competition with immobilised ligand,1 µM,95
